High-throughput results deposited in PubChem BioAssay by several laboratories.
Neddylation inh = blocks human cullin neddylation. actives 0.58% (n = 360,000). P61081+Q13564. TR-FRET cullin neddylation, biochemical. inhibition, % at 25 µM; in the data active = inhibition above about 36%
Target sequence (P61081 whole entry, looked up): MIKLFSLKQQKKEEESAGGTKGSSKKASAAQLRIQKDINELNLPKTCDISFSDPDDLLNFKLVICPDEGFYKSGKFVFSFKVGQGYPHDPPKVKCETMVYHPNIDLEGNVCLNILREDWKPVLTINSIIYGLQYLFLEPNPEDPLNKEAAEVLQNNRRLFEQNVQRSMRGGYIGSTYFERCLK
Target sequence (Q13564 whole entry, looked up): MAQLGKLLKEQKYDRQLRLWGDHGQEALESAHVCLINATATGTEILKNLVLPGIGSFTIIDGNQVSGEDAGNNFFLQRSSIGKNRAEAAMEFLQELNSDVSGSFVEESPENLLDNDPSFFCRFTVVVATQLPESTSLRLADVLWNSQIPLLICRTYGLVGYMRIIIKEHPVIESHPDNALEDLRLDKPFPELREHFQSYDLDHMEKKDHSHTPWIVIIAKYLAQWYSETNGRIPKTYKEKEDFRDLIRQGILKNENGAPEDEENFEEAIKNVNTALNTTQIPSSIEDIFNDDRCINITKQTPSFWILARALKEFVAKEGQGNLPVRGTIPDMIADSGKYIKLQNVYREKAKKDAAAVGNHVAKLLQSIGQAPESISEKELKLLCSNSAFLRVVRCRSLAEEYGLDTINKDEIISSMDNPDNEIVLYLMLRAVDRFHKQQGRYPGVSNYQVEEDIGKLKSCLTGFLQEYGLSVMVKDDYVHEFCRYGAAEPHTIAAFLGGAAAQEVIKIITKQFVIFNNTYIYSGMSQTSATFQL
SR-BI DiI inh = mouse SR-BI HDL lipid transfer inhibition; inhibition, % at 12.5 µM; actives 0.96% (n = 320,000); ldlA[mSR-BI] CHO cells, DiI-HDL uptake fluorescence, 3 h; Q61009;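 active = mean replicate inhibition of at least 70% and a set share of replicates each scoring 70 or more; inconclusive = meets just one of the two criteria; inactive = fails both criteria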;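 note: 0% = median of neutral control wells and 100% = median of positive control wells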
SR-BI uptake up = activators of SR-BI mediated HDL lipid uptake; actives 0.096% (n = 320,000); AID 504775; activation, % at 12.5 µM; CHO ldlA[mSR-BI] cells, DiI-HDL uptake fluorescence, 3 h; 100 = double the neutral-control signal;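 active = mean replicate activation of at least 60% and every replicate at or above 60%; inconclusive = mean or all-replicate condition met, but not both; inactive = mean below 60% and not all replicates reaching 60%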;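 note: 0% = median plate neutral-control signal and 100% = twice that signal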
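Test system: SR-BI-overexpressing, LDLR-lacking CHO cells; Medium: Ham's F12 with 0.5% BSA, HEPES 25 mM, pH 7.4; Schedule: 3 h, 37 °C; Technique: bottom-read fluorescence, 550/595 nm.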
UBC13 inh = human UBC13 polyubiquitination inhibition | P61088 | UBC13 polyubiquitin chain formation, TR-FRET | inhibition, % at 20 µM | actives 0.47% (n = 330,000) | AID 485273; in the data active = inhibition above about 45%, passing the limit was not always enough; inconclusive = no clear call, values can overlap the other calls
Neddyl inh conf = cullin neddylation inhibition, confirmation. shares compounds with Neddylation inh. TR-FRET cullin neddylation biochemical assay. calls only at 25 µM. actives 13% (n = 1,800). AID 652217; in the data active = inhibition above about 40%;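 note: neddylation substrate is the cullin 1 ring ligase complex with SKP2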
Active calls of the source: *; i = inactive; ? = inconclusive; nt = no result given; + = active, no number. Rows were chosen to be rich in hits. Some 1.9% of all compounds tested hit in one or more screens of this group.

SMILES | Neddylation inh | SR-BI DiI inh | SR-BI uptake up | UBC13 inh | Neddyl inh conf
O=C(NCC1CC1)c1ccc2c3n(nc2c1)-c1ccccc1CO3 | 27 | 49 | -49 | -6 | nt
CN(C)S(=O)(=O)c1cccc(NC(=O)c2cccc(S(=O)(=O)N3CCCCCC3)c2)c1 | 0 | 77* | -77 | -3 | nt
Cc1ccccc1C(=O)NNC(=S)NC(=O)c1ccccc1 | 5 | -25 | 25 | -24 | nt
COCCN1CCN(c2c(C)c(C)nc3cc(-c4cccc(OC)c4)nn23)CC1 | 24 | 30 | -30 | 3 | nt
NC(=S)NN=C1CCCCC12CCCC2 | -3 | 75* | -75 | nt | nt
O=S(=O)(SC1=NCCN1)c1ccccc1 | -1 | 17 | -17 | nt | nt
COc1cc(NC(=O)c2cccnc2)c(Cl)cc1NC(=O)c1ccc(Cl)cc1 | nt | 4 | -4 | -1 | nt
COCCNC(=O)CSc1ccc(-c2nc3ccccc3[nH]2)cn1 | 49* | nt | nt | 0 | +
N#C/C(=C/C1=C(N2CCOCC2)C(=C/c2ccc(Cl)cc2)/CC1)C(=O)Nc1ccccc1F | -2 | 48 | -48 | nt | nt
CCn1nnnc1-c1ccc(OC)c(S(=O)(=O)Nc2ccccc2OC)c1 | -10 | nt | nt | nt | nt
CCOC(=O)N1CCN(S(=O)(=O)c2ccc(C(=O)NNc3nc4c(C)cc(C)cc4s3)cc2)CC1 | 18 | nt | nt | -70 | nt
Cc1noc(C)c1C(=O)Nc1nnc(CC(C)C)s1 | 0 | -9 | 9 | 14 | nt
NC(=O)c1ccc(Cn2c(C(=O)c3ccc(Cl)cc3)c3ccccc3[n+]2[O-])cc1 | -46 | -21 | 21 | 0 | nt
CCCCN1C2=C(C(=O)CCC2)C(c2ccc(Cl)c(Cl)c2)C2=C1c1ccccc1C2=O (stereo not given) | -20 | 85* | -85 | -42 | nt
COc1ccccc1N1CCN(C(=O)c2cc3c(s2)-c2ccccc2OC3)CC1 | 43* | -7 | 7 | 11 | i
Cc1cc(N2CCC(C)CC2)n2nc(C)c(-c3ccccc3)c2n1 | 33 | 75* | -75 | 28 | nt
CN(Cc1ccccc1)C(=O)c1csc([C@@H]2O[C@H](CO)[C@H](O)[C@H](O)[C@H]2O)n1 | 4 | nt | nt | nt | nt
Cc1nc2c(c(=O)n1CCC1=CCCCC1)c1nc3ccccc3nc1n2/N=C/c1ccccc1 | 19 | -23 | 23 | -8 | nt
CC(C)(C)OC(=O)[C@H](CCCCN)NC(=O)c1nc[nH]c1C(=O)N[C@@H](CCCCN)C(=O)OC(C)(C)C | 5 | 3 | -3 | 7 | nt
CCCc1c(C(=O)N/N=C/c2c(OC)ccc3ccccc23)nnn1-c1nonc1N | 49* | ? | -74 | -16 | i
c1ccc(-c2oc3ncnc(NCCCN4CCOCC4)c3c2-c2ccccc2)cc1 | 52* | 20 | -20 | 22 | +
O=C(NCc1cccs1)c1cccn2c(=O)c3sccc3nc12 | 43* | nt | nt | 9 | i
O=C(NNC(=O)c1ccccc1Cl)c1cccs1 | 7 | -1 | 1 | -12 | nt
O=C(COC(=O)c1ccc(F)cc1F)Nc1cc(S(=O)(=O)N2CCOCC2)ccc1Cl | 8 | -36 | 36 | 3 | nt
CCCc1cc(-n2ccnc2C)n2c(nc3ccccc32)c1C#N | 38* | nt | nt | 0 | i
SMILES | Neddylation inh | SR-BI DiI inh | SR-BI uptake up | UBC13 inh | Neddyl inh conf
O=C(c1cnn2c(C(F)F)cc(-c3ccccc3)nc12)N1CCc2ccccc2C1 | 48* | 47 | -47 | 5 | i
Cc1cccc(N=Nc2c(N)n[nH]c2-c2ccc(Cl)cc2)c1 | -3 | 71* | -71 | 16 | nt
COc1ccccc1-c1cnc(C(O)c2c(C)cc(C)cc2C)[nH]1 (stereo not given) | 2 | nt | nt | nt | nt
CC(C)N1C(=O)C(=O)N(CC(=O)N2c3ccccc3NC(=O)CC2C)C1=O (stereo not given) | 5 | -1 | 1 | 2 | nt
COc1ccccc1C(=O)NNC(=O)c1ccc2ccccc2c1O | 9 | nt | nt | nt | nt
COc1cc(O)cc(/C=C/c2ccccc2)c1 | 41* | 29 | -29 | nt | +
Cc1cc(C(O)c2ncc(-c3ccccc3)[nH]2)ccc1F (stereo not given) | 6 | nt | nt | nt | nt
COc1ccccc1C(=O)Nc1ccc2c(c1)nc1n2CCN(Cc2ccccc2)C1 | 54* | 63 | -63 | 9 | i
O=C(CCn1cnc2ccccc21)N/N=C/c1ccccc1O | 41* | -19 | 19 | 12 | i
CCN(CC)S(=O)(=O)c1cccc(-c2cn3cc(C)ccc3n2)c1 | 39* | nt | nt | 11 | i
Cc1cccc(-n2ncc3c(NCCCN4CCCC4=O)ncnc32)c1 | 38* | 13 | -13 | 10 | nt
COCc1cc(C)nc2sc(C(=O)Nc3ccccc3C)c(N)c12 | 43* | 33 | -33 | 8 | nt
O=C(COc1ccc2ccccc2c1)Nc1ccccc1C(=O)O | 2 | -32 | 32 | -8 | nt
O=C(Nc1cccc(-c2csc(Nc3cccc(C(F)(F)F)c3)n2)c1)c1ccccc1 | -5 | 78* | -78 | -6 | nt
COc1cc2cc(CN(CCCN3CCOCC3)Cc3nnnn3Cc3ccccc3)c(=O)[nH]c2cc1OC | nt | -17 | 17 | -6 | nt
Cc1ccc2cc3cc(C(=O)NCc4ccco4)oc3nc2c1 | 44* | 25 | -25 | 3 | i
CCc1nc2c(OCCC3CCCCC3)cccn2c1N(C)C(=O)C(C)C | 4 | nt | nt | nt | nt
Cc1ccc2c3c([nH]c2c1)C(=O)CC(C)(C)S3 | 46* | 23 | -23 | 1 | i
CCOC(=O)c1ccc(-c2c(-c3ccccc3OC)oc3ccccc23)cc1F | nt | 28 | -28 | 28 | nt
O=C(Nc1ccccc1C(=O)Nc1ccc(F)cc1)c1ccco1 | 23 | 75* | -75 | 1 | nt
CCN=C1S/C(=C\c2cc(Cl)c(OC)c(OC)c2)C(=O)N1CC | 15 | 77* | -77 | 12 | nt
Cc1cccc(C)c1NC(=O)CCc1nnc2ccc(N3CCCC3)nn12 | -3 | 14 | -14 | -4 | nt
O=C(NCCc1ccccc1)C1CC(=O)N(C2CCCCC2)C1 (stereo not given) | 4 | -17 | 17 | 1 | nt
CCOc1ccc(CCNC(=O)c2ccc(C)c(S(=O)(=O)N3CCOCC3)c2)cc1OCC | -30 | 60 | -60 | nt | nt
Cc1ccc(-n2c(O)c(/C=N/NC(=O)C3COc4ccccc4O3)c3ccccc3c2=O)cc1 (stereo not given) | 44* | 5 | -5 | -10 | i
CCOc1ccc(/C=N/NC(=O)c2cc3ccccc3cc2OC)cc1 | 42* | 22 | -22 | 2 | i
